pEC50, pIC50: −log10 of the molar value. The source made the active and inactive calls. The calls are words filed in the database; no cut-off is given here.
Legend:
Integrin alpha-5/beta-1 [1] = target: T1, Integrin alpha-5/beta-1 (Homo sapiens, UniProt P05556+P08648); assay: Inhibition of fibronectin binding to alpha5beta1 isolated from human K562 cells incubated for 1 hr by […] competitive solid-phase binding assay; format: tissue-based
Outline: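 Plates coated overnight at 4 °C in carbonate buffer pH 9.6 with fibronectin 0.5 µg/mL (αvβ3, αvβ6, α5β1), fibrinogen 10 µg/mL (αIIbβ3, αvβ5) or ICAM-1 (αLβ2). Blocked 1 h in buffer containing Ca/Mg/Mn 1 mM each and 1% BSA. Purified integrin (3–10 µg/mL) incubated with compound (10⁻⁴–10⁻¹⁰ M) 1 h at room temperature. Bound integrin detected with primary antibody then AlexaFluor488 secondary, Ex485/Em535. Duplicate, at least three repeats.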

Integrin alpha-V/beta-3 [2] = target: T2, Integrin alpha-V/beta-3 (Homo sapiens, UniProt P05106+P06756); assay: Agonist activity at human alphaVbeta3 expressed in HEK293 cells assessed as reduction in fibronectin-induced ERK1/2 phosphorylation at 1 to 100 nM by Western blot analysis; format: cell-based; details: filed as agonist, dose 1-100 nM
[3] = target: T3, Integrin alpha-IIb/beta-3 (Homo sapiens, UniProt P05106+P08514); assay: Antagonist activity at alpha2bbeta3 in human HEL cells assessed as reduction in cell adhesion to fibrinogen pre-incubated for 30 mins before fibrinogen and further incubated for 1 hr by nitrophenyl-N-acetyl-beta-D-glucosaminide substrate based chromogenic assay
Outline: (§1)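 Compound or methanol vehicle pre-incubated with cells for 30 min at room temperature. Cells then plated on wells coated overnight at 4 °C with fibronectin 10 µg/mL (SK-MEL-24, K562, HT-29) or fibrinogen 10 µg/mL (MCF7, HEL). Seeding was 50,000 cells/well, or 100000 for HEL. Adhesion ran 1 h at room temperature. Wells washed with 1% BSA/PBS. Quadruplicate, at least three repeats.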

Integrin alpha-4/beta-1 [4] = target: T4, Integrin alpha-4/beta-1 (Homo sapiens, UniProt P05556+P13612); assay: Inhibition of fibronectin binding to […] isolated from human Jurkat E6.1 cells incubated for 1 hr by scintillation-proximity assay based competitive solid-phase binding assay; format: tissue-based
[5] = target: T3, Integrin alpha-IIb/beta-3; assay: Inhibition of fibrinogen binding to alpha2bbeta3 isolated from human HEL cells incubated for 1 hr by […] competitive solid-phase binding assay
Integrin alpha-V/beta-6 = Integrin alpha-V/beta-6 (Homo sapiens, UniProt P06756+P18564); assay: Inhibition of fibronectin binding to alphaVbeta6 isolated form human HT-29 cells incubated for 1 hr by […] competitive solid-phase binding assay; format: tissue-based
[6] = target: Integrin alpha-L/beta-2 (Homo sapiens); assay: Binding affinity to human alphaLbeta2 incubated for 1 hr by scintillation-proximity assay based competitive solid-phase binding assay
Integrin alpha-5/beta-1 [7] = target: T1, Integrin alpha-5/beta-1; assay: Agonist activity at alpha5beta1 in human K562 cells assessed as increase in cell adhesion to fibronectin at 10 ug/ml […] and further incubated for 1 hr in presence of neutralizing antibody against the alpha5 integrin subunit by nitrophenyl-N-acetyl-beta-D-glucosaminide substrate based chromogenic assay; details: dose 10.0 µg/ml, time 90.0 min
[8] = target: Integrin alpha-L/beta-2 (LFA-1) (Homo sapiens) (UniProt P20701+P05107); assay: Antagonist activity at alphaLbeta2 in human Jurkat E6.1 cells assessed as reduction in ICAM-1-induced ERK1/2 phosphorylation by Western blot analysis; format: cell-based; details: filed as antagonist
[9] = target: Integrin alpha-L/beta-2 (LFA-1) (Homo sapiens, UniProt P05107+P20701); assay: Agonist activity at alphaLbeta2 in human Jurkat E6.1 cells assessed as increase in cell adhesion to ICAM1 pre-incubated for 30 mins before ICAM1 and further incubated for 30 mins by […]; format: cell-based
Outline: (§2)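 Jurkat E6.1 cells labelled with CellTracker green CMFDA (12.5 µM, 30 min, 37 °C), washed, then pre-incubated 30 min at 37 °C with compound or methanol. Plated at 500,000/well on VCAM-1 (α4β1) or ICAM-1 (αLβ2) coated wells (5 µg/mL) for 30 min at 37 °C. Cells lysed in 0.5% Triton X-100; fluorescence read Ex485/Em535. Quadruplicate, at least three repeats.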

Integrin alpha-4/beta-1 [10] = target: T4, Integrin alpha-4/beta-1; assay: Agonist activity at alpha4beta1 in human Jurkat E6.1 cells assessed as increase in cell adhesion to VCAM1 pre-incubated for 30 mins before VCAM1 and further incubated for 30 mins by […]; format: cell-based; outline: as §2
Integrin alpha-4/beta-1 [11] = target: T4, Integrin alpha-4/beta-1; assay: Agonist activity at alpha4beta1 in human Jurkat E6.1 cells assessed as increase in cell adhesion to VCAM1 at 10 ug/ml pre-incubated for 30 mins and further incubated for 30 mins in presence of neutralizing antibody against the alpha4 integrin subunit by nitrophenyl-N-acetyl-beta-D-glucosaminide substrate based chromogenic assay; details: dose 10.0 µg/ml, time 60.0 min
Outline: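 Agonist-coated wells (10 µg/mL in methanol). Cells pre-treated 10 min before plating with neutralizing anti-α5, anti-αv or anti-α4 antibody (10 µg/mL), or pre-incubated with c(-RGDfV) (1 µM). K562 plated at 50,000/well and Jurkat E6.1 at 500,000/well. Adhesion quantified as in the standard assay.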

Integrin alpha-V/beta-3 [12] = target: T2, Integrin alpha-V/beta-3; assay: Agonist activity at alphaVbeta3 in human SK-MEL-24 cells assessed as increase in cell adhesion to fibronectin pre-incubated for 30 mins before fibronectin and further incubated for 1 hr by nitrophenyl-N-acetyl-beta-D-glucosaminide substrate based chromogenic assay
Outline: as §1, with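 “BSA/PBS. Adherent cells read by hexosaminidase substrate, absorbance 405 nm.” for “BSA/PBS.”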

| Structure (SMILES) | pIC50 (Integrin alpha-5/beta-1 [1]) | Activity (Integrin alpha-V/beta-3 [2]) | pIC50 [3] | pIC50 (Integrin alpha-4/beta-1 [4]) | pIC50 [5] | pIC50 (Integrin alpha-V/beta-6) | pIC50 [6] | Activity (Integrin alpha-5/beta-1 [7]) | Activity [8] | pEC50 [9] | pEC50 (Integrin alpha-4/beta-1 [10]) | Activity (Integrin alpha-4/beta-1 [11]) | pEC50 (Integrin alpha-V/beta-3 [12]) |
| --- | --- | --- | --- | --- | --- | --- | --- | --- | --- | --- | --- | --- | --- |
| Nc1ccc(CNC(=O)N2C(=O)CC2CC(=O)O)cc1.O=C(O)C(F)(F)F (stereo not given) | 8.01 | Active | < 5.30 | 6.30 | < 6.00 | < 6.00 | 8.17 | inactive | Dose-dependent effect | – | – | – | – |
| NCc1ccc(NC(=O)N2C(=O)CC2CC(=O)NCCC(=O)O)cc1.O=C(O)C(F)(F)F (stereo not given) | 8.26 | – | 5.81 | – | < 6.00 | < 6.00 | – | – | – | < 5.30 | < 5.30 | inactive | < 5.30 |
| Cc1ccccc1NC(=O)N1C(=O)CC1CC(=O)NCC(=O)O (stereo not given) | 7.28 | – | < 5.30 | < 6.00 | – | < 6.00 | – | – | – | < 5.30 | < 5.30 | inactive | < 5.30 |
